In article PMC10655067 (RSC Chemical Biology, 2020):
“Also recorded” adds a separate entry of the source.

Columns and labels:
TRPC4:C4 [1] = conditions: read-out: TRPC4:C4 IC50; cited from earlier work
TRPC5:C5 = conditions: read-out: TRPC5:C5 IC50; cited from earlier work
TRPC5-SYFP2 = target: T1, TRPC5-SYFP2 (Homo sapiens, UniProt Q9UL62); test: Competition photoaffinity labelling; type: binding; conditions: Pico145 10 μM pre-treatment; 300 nM Pico145-DAAlk 5
T1 sequence (Q9UL62 1-973): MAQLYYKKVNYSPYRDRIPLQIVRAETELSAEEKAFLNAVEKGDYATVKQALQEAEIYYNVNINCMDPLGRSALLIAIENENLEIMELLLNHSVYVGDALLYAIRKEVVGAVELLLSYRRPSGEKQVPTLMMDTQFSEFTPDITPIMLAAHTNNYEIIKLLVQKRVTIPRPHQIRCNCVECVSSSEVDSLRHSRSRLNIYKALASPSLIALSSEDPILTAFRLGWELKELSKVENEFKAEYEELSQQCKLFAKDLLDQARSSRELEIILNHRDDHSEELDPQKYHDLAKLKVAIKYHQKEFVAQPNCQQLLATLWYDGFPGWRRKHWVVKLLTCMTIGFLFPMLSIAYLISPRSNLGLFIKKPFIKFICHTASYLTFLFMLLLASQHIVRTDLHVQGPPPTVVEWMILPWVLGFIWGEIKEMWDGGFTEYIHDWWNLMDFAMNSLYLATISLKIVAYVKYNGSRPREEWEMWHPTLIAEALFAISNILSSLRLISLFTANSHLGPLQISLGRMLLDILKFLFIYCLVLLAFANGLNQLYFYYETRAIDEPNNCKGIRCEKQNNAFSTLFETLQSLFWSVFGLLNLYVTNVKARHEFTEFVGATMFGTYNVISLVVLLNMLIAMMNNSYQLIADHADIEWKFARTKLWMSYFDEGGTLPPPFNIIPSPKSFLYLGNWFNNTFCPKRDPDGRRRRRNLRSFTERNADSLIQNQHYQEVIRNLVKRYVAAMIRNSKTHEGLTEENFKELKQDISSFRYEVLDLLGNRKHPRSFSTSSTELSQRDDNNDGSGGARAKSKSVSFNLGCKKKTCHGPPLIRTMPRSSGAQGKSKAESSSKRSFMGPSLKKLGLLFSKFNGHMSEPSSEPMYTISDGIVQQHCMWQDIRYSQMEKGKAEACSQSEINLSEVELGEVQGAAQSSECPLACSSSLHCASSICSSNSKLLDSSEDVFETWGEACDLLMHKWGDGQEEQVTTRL
In short: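 Tetracycline-induced (1 μg ml−1, 24 h) cells in SBS pre-treated 30 min at 37 °C with test compound or DMSO, then 30 min at 37 °C with 300 nM diazirine-alkyne probe plus competitor. Streptavidin-HRP/anti-GFP blots; biotin/GFP densitometry versus probe-only control; n = 3; one-way ANOVA, Dunnett.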

TRPC4:C4 [2] = target: T2, TRPC4:C4 (Homo sapiens, UniProt Q9UBN4); conditions: read-out: TRPC4:C4 IC50; 10 nM EA was used as activator; cited from earlier work
T2 sequence (Q9UBN4 1-893 isoform Q9UBN4-2): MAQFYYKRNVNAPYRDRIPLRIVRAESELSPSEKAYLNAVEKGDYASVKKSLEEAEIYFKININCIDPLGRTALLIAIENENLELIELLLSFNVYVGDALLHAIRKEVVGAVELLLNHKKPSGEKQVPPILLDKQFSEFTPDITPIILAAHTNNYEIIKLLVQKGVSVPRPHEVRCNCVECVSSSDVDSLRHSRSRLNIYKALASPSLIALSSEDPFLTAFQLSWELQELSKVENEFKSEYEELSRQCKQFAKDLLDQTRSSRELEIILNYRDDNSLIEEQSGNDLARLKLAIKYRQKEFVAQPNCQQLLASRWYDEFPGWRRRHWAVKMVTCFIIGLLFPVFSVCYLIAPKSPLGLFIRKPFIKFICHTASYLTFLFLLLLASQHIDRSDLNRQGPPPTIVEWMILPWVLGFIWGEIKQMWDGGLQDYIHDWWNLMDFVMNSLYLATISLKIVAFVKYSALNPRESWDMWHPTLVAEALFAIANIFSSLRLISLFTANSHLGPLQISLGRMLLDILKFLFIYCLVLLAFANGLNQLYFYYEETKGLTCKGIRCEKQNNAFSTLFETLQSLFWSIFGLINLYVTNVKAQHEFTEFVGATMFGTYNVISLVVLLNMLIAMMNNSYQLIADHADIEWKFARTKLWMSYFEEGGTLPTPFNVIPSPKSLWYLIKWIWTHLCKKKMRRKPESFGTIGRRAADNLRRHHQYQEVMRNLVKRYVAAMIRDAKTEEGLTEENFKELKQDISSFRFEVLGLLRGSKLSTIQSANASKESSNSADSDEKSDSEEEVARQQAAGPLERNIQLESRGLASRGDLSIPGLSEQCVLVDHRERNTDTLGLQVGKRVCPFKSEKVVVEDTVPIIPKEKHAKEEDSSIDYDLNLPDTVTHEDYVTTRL

TRPC4-C1 = TRPC4-C1 (Homo sapiens, UniProt P48995+Q9UBN4); conditions: read-out: TRPC4-C1 IC50; 10 nM EA was used as activator; cited from earlier work
TRPC4-C1, sequence (P48995 whole entry, one chain of several): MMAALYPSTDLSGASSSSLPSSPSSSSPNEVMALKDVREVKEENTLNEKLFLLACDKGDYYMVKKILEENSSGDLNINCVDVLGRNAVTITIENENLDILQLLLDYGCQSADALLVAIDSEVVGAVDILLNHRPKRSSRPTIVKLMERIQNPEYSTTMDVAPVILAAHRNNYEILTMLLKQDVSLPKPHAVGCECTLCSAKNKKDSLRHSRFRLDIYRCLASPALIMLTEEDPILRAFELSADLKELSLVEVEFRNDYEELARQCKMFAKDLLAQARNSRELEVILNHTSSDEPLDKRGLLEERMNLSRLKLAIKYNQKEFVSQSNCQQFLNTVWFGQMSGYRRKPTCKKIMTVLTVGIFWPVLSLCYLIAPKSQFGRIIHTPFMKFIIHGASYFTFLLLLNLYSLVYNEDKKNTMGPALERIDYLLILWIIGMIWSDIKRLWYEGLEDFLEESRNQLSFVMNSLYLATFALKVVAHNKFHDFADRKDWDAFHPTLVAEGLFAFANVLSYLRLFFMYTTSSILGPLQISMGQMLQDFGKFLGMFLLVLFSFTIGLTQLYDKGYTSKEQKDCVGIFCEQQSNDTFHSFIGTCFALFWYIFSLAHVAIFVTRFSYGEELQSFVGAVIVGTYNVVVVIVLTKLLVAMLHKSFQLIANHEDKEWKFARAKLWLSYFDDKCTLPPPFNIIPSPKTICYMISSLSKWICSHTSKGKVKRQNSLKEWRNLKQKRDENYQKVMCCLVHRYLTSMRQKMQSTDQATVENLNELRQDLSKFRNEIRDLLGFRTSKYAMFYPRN

[3] = cited from earlier work

Structure (SMILES) | IC50 (TRPC4:C4 [1]) [nM] | IC50 (TRPC5:C5) [nM] | Effect on TRPC5 photoaffinity labelling with Pico145-DAAlk 5 (TRPC5-SYFP2) | IC50 (TRPC4:C4 [2]) [nM] | IC50 (TRPC4-C1) [nM] | Oral bioavailability [3]
O=C1CN(c2cn[nH]c(=O)c2Cl)CCN1Cc1ccccc1C(F)(F)F [GFB-8438] | 290 | 180 to 280 | – | – | – | –
Cn1c(=O)n(CCCO)c(=O)c2c1nc(Oc1cccc(OC(F)(F)F)c1)n2Cc1ccc(Cl)cc1 [Pico145 1] | – | – | inhibition of TRPC5 labelling; also recorded: inhibits photoaffinity labelling | 0.35 | 0.03 | orally bioavailable
